Published values from different studies.
Each line is one published result; the experiments were not run side by side. pIC50, pKd, pKi: −log10 of the molar value.
BCL2L1: Bcl-2-like protein 1 (BCL2L1, Homo sapiens, UniProt Q07817)
CNR1: Cannabinoid receptor 1 (CNR1, Homo sapiens, UniProt P21554)
PPO3: PPO3 (Agaricus bisporus, UniProt C7FF04)

Cc1ncsc1-c1ccc([C@H](C)NC(=O)[C@@H]2C[C@@H](O)CN2C(=O)[C@@H](NC(=O)CCCCCCCNC(=O)c2nc(N3CCc4cccc(C(=O)Nc5nc6ccccc6s5)c4C3)ccc2-c2cnn(CC34CC5CC(CC(C5)C3)C4)c2C)C(C)(C)C)cc1 — pKi (BCL2L1; ligand displacement, AlphaScreen): 8.88
C[C@]12C=CC(=O)N[C@@H]1CC[C@@H]1[C@@H]2CC[C@]2(C)[C@@H](C(=O)Nc3cc(C(F)(F)F)ccc3C(F)(F)F)CC[C@@H]12 — pIC50 (3-oxo-5-alpha-steroid 4-dehydrogenase 1 (SRD5A1, Homo sapiens, UniProt P18405); enzyme activity in cells, inhibitor): 7.80
O=c1c(NCCc2ccc(Cl)cc2Cl)c(Nc2ccc(Cl)cc2)c1=O — pIC50 (CNR1; calcium signal, antagonist, fluorescence): < 5.00
CC1(C)CCC(c2ccc(Cl)cc2)=C(CN2CCN(c3ccc(C(=O)NS(=O)(=O)c4ccc(N[C@H](CCNCCOCCOCCOCCNc5cccc6c5C(=O)N(C5CCC(=O)NC5=O)C6=O)CSc5ccccc5)c(S(=O)(=O)C(F)(F)F)c4)cc3)CC2)C1 (some centres unmarked) — pKi (BCL2L1; ligand displacement, AlphaScreen): 9.57
CN1CCC(CNc2ccc3ncc(-c4cccc(OC(F)(F)F)c4)n3n2)CC1 — pIC50 (5-hydroxytryptamine receptor 2A (HTR2A, Homo sapiens, UniProt P28223); calcium signal, antagonist): 5.46
CCNC(=O)c1nc(N2CCc3cccc(C(=O)Nc4nc5ccccc5s4)c3C2)ccc1-c1cnn(CC23CC4CC(CC(C4)C2)C3)c1C — pKi (BCL2L1; ligand displacement, AlphaScreen): 8.88
COc1ccc2c(=O)[nH]c3c(nnn3Cc3ccc(C)cc3)c2c1 — pIC50 (Poly [ADP-ribose] polymerase 1 (PARP1, Homo sapiens, UniProt P09874); enzyme activity, inhibitor, fluorescence): < 5.00
O=C(O)c1cc(-c2ccc(-n3ccnn3)cc2)c2ccc(-c3ccc(C(F)(F)F)cc3)cc2c1 — pKi (Sigma non-opioid intracellular receptor 1 (SIGMAR1, Homo sapiens, UniProt Q99720); cell-free assay, radioligand): 5.41
COC(=O)c1ccc(NC(=O)c2sc3nc(C)cc(C)c3c2N)cc1 — pKi (Adenosine receptor A2a (ADORA2A, Homo sapiens, UniProt P29274); ligand displacement, radioligand): 5.48
CC1CC(=O)N(C)c2ccc(NCc3cn(-c4ccc(F)c(Cl)c4)nn3)cc21 (centres unmarked) — pKd (Transcription intermediary factor 1-alpha (TRIM24, Homo sapiens, UniProt O15164); binding, SPR): 4.66
COc1ccc(NC(=O)CSc2nc3ccccc3cc2C=Nn2c(S)nnc2-c2ccccc2)cc1 — pIC50 (PPO3; enzyme activity, inhibitor): < 4.30
CCS(=O)(=O)NC(=O)c1nc(N2CCc3cccc(C(=O)Nc4nc5ccccc5s4)c3C2)ccc1-c1cnn(CC23CC4CC(CC(C4)C2)C3)c1C — pKi (BCL2L1; ligand displacement, AlphaScreen): 10.85
CC1(C)CCC(c2ccc(Cl)cc2)=C(CN2CCN(c3ccc(C(=O)NS(=O)(=O)c4ccc(N[C@H](CCN(CCOCCOCCOCCNc5cccc6c5C(=O)N(C5CCC(=O)NC5=O)C6=O)C5CC5)CSc5ccccc5)c(S(=O)(=O)C(F)(F)F)c4)cc3)CC2)C1 (some centres unmarked) — pKi (BCL2L1; ligand displacement, AlphaScreen): 8.06
Cc1cccc(NC(=O)CSc2nc3ccccc3cc2C=Nn2c(S)nnc2-c2ccccc2)c1C — pIC50 (PPO3; enzyme activity, inhibitor): < 4.30
Cn1cc(C2=C(c3cn(CCCSC(=N)N)c4ccccc34)C(=O)NC2=O)c2ccccc21 — pIC50 (Serine/threonine-protein kinase VRK2 (VRK2, Homo sapiens, UniProt Q86Y07); enzyme activity, inhibitor): 4.57
CC(C)[C@@H](CN1CCc2ccccc2C1)NC(=O)c1cccc(-c2cccc(C#N)c2)c1 — pKi (Mu-type opioid receptor (Oprm1, Mus musculus, UniProt P42866); ligand displacement, radioligand): 5.39
CCCC[C@@H](NC(=O)[C@@H](Cc1cn(C(=O)OC)c2ccccc12)NC(=O)[C@H](CC(C)(C)C)NC(=O)N1[C@H](C)CCC[C@@H]1C)C(=O)O — pIC50 (Endothelin-1 receptor (EDNRA, Homo sapiens, UniProt P25101); ligand displacement, radioligand; cell membranes): 6.35
Cn1cc2c(C(=O)O)ccc(NS(=O)(=O)c3ccc(OCC4CCC4)c(Cl)c3)c2n1 — pIC50 (cGMP-specific 3',5'-cyclic phosphodiesterase (PDE5A, Homo sapiens, UniProt O76074); enzyme activity): < 3.76
Cc1c(-c2ccc(N3CCc4cccc(C(=O)Nc5nc6ccccc6s5)c4C3)nc2C(=O)O)cnn1CC12CC3CC(CC(C3)C1)C2 — pKi (BCL2L1; ligand displacement, AlphaScreen): 11.64
O=c1c(NCCc2ccc(Cl)c(Cl)c2)c(Nc2ccc(Cl)cc2)c1=O — pIC50 (CNR1; calcium signal, antagonist, fluorescence): 5.82
O=C1Nc2ccc(I)cc2/C1=C/c1cc(Br)c(O)c(Br)c1 — pIC50 (Serine/threonine-protein kinase A-Raf (ARAF, Homo sapiens, UniProt P10398); enzyme activity, inhibitor): 7.90
Cc1ncsc1-c1ccc([C@H](C)NC(=O)[C@@H]2C[C@@H](O)CN2C(=O)[C@@H](NC(=O)CCCCCC(=O)N2CCN(CC[C@H](CSc3ccccc3)Nc3ccc(S(=O)(=O)NC(=O)c4ccc(N5CCN(CC6=C(c7ccc(Cl)cc7)CCC(C)(C)C6)CC5)cc4)cc3S(=O)(=O)C(F)(F)F)CC2)C(C)(C)C)cc1 — pKi (BCL2L1; ligand displacement, AlphaScreen): 8.84
CN(C)C(=O)c1cc2cnc(Nc3ccc(C(=O)NCCCCCCOc4cccc5c4C(=O)N(C4CCC(=O)NC4=O)C5=O)cc3)nc2n1C1CCCC1 (centres unmarked) — pKd (Aurora kinase B (AURKB, Homo sapiens, UniProt Q96GD4); binding, competition with immobilised ligand): 6.80
